The text below walks through data of ChEMBL document CHEMBL1131123, “Extended aromatic furan amidino derivatives as anti-Pneumocystis carinii agents” (J Med Chem, 1998).

SMILES strings stand for the structures.

Series [1] deals with Rattus norvegicus. In words: In vivo evaluation of iv dosage of the Dicationic furans against Pneumocystis carinii in lung tissue of rats at 10 umol/kg/day. The series is classed as functional. The essentials: (§1)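 Immunosuppressed rat model of P. carinii pneumonia. Compounds are dosed intravenously. Read-out is cysts per g of lung tissue, compared against pooled saline-treated control rats (n = 125). Other details follow ref 2.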

The subject of series [2] is Rattus norvegicus. The experiment in a line: In vivo evaluation of iv dosage of the furan dications against Pneumocystis carinii in lung tissue of rats at 7.1 umol/kg/day. Format: functional. In outline: as §1
The test system of series [3] is Rattus norvegicus. In words: In vivo evaluation of iv dosage of the Dicationic furans against Pneumocystis carinii in lung tissue of rats at 2 umol/kg/day. The series is classed as functional. In outline:
as §1

The nature of series [4]: In vivo evaluation of iv dosage of the Dicationic furans against Pneumocystis carinii in rats measured 10 umol/kg/day. The series is classed as ADME, organism-based. To be noted: rat. The essentials: (§2)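 Intravenous dosing of test dications in immunosuppressed rats infected with P. carinii, following a previously described protocol. Infection is scored by lung cyst burden relative to pooled saline-control animals.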

A short description of series [5]: In vivo evaluation of iv dosage of the Dicationic furans against Pneumocystis carinii in rats measured 2 umol/kg/day. The series is classed as ADME, organism-based. To be noted: rat. In outline:
as §2

For series [6], the system named is Rattus norvegicus. The experiment in a line: In vivo evaluation of iv dosage of the Dicationic furans against Pneumocystis carinii in lung tissue of rats at 0.3 umol/kg/day. Format: functional. In outline:
(§3)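 Immunosuppressed rat model of P. carinii pneumonia, with test compounds dosed intravenously per an earlier protocol. Read-out is cyst count per g of lung tissue, compared against pooled saline-treated controls.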

Series [7] has as its system Rattus norvegicus. In words: In vivo evaluation of iv dosage of the Dicationic furans against Pneumocystis carinii in lung tissue of rats at 0.03 umol/kg/day. The series is classed as functional. The essentials:
as §3

Series [8] in a line: In vivo evaluation of iv dosage of the Dicationic furans against Pneumocystis carinii in rats measured 0.3 umol/kg/day. Format: ADME, organism-based. Conditions: rat. The essentials: as §2
For series [9], the system named is Rattus norvegicus. The experiment in a line: In vivo evaluation of iv dosage of the Dicationic furans against Pneumocystis carinii in lung tissue of rats at 2.7 umol/kg/day. The series is classed as functional. In outline: as §3
Series [10] deals with Rattus norvegicus. The experiment in a line: In vivo evaluation of iv dosage of the Dicationic furans against Pneumocystis carinii in lung tissue of rats at 13.3 umol/kg/day. Format: functional. In outline: as §3
A short description of series [11]: In vivo evaluation of iv dosage of the Dicationic furans against Pneumocystis carinii in rats measured 0.03 umol/kg/day. To be noted: rat. The series is classed as ADME, organism-based. In outline:
as §2

Series [12] is described as follows: In vivo evaluation of iv dosage of the Dicationic furans against Pneumocystis carinii in rats measured 2.7 umol/kg/day. Format: ADME, organism-based. Conditions: rat. In outline:
as §2

Series [13] is described as follows: In vivo evaluation of iv dosage of the Dicationic furans against Pneumocystis carinii in rats measured 13.3 umol/kg/day. To be noted: rat. The series is classed as ADME, organism-based. In outline: as §2
Series [14] has as its system Rattus norvegicus. In words: In vivo evaluation of iv dosage of the Dicationic furans against Pneumocystis carinii in lung tissue of rats at 0.9 umol/kg/day. The series is classed as functional. The essentials: as §1
Series [15] can be described thus: In vivo evaluation of iv dosage of the Dicationic furans against Pneumocystis carinii in rats measured 1.9 umol/kg/day. Format: ADME, organism-based. Conditions: rat. In outline:
as §2

Series [16] in a line: In vivo evaluation of iv dosage of the Dicationic furans against Pneumocystis carinii in rats measured 0.9 umol/kg/day. Conditions: rat. The series is classed as ADME, organism-based. In outline: as §2
The nature of series [17]: In vivo evaluation of iv dosage of the Dicationic furans against Pneumocystis carinii in rats measured 0.2 umol/kg/day. The series is classed as ADME, organism-based. To be noted: rat. The essentials: as §2
Series [18] deals with Rattus norvegicus. In words: In vivo evaluation of iv dosage of the Dicationic furans against Pneumocystis carinii in lung tissue of rats at 9.4 umol/kg/day. The series is classed as functional. The essentials: as §1
The subject of series [19] is Rattus norvegicus. In words: In vivo evaluation of iv dosage of the Dicationic furans against Pneumocystis carinii in lung tissue of rats at 0.2 umol/kg/day. Format: functional. In outline: as §1
The subject of series [20] is Rattus norvegicus. The experiment in a line: In vivo evaluation of iv dosage of the Dicationic furans against Pneumocystis carinii in lung tissue of rats at 1.9 umol/kg/day. Format: functional. The essentials:
as §1

Series [21] in a line: In vivo evaluation of iv dosage of the Dicationic furans against Pneumocystis carinii in rats measured 5 umol/kg/day. The series is classed as ADME, organism-based. To be noted: rat. The essentials:
as §2

The test system of series [22] is Rattus norvegicus. In words: In vivo evaluation of iv dosage of the Dicationic furans against Pneumocystis carinii in lung tissue of rats at 5 umol/kg/day. The series is classed as functional. In outline: as §1
Series [23] has as its system Rattus norvegicus. The experiment in a line: In vivo evaluation of iv dosage of the Dicationic furans against Pneumocystis carinii in lung tissue of rats at 3.8 umol/kg/day. Format: functional. In outline:
as §1

The test system of series [24] is Rattus norvegicus. The experiment in a line: In vivo evaluation of iv dosage of the furan dications against Pneumocystis carinii in lung tissue of rats at 22 umol/kg/day. Format: functional. In outline: as §1
The subject of series [25] is Rattus norvegicus. In words: In vivo evaluation of iv dosage of the Dicationic furans against Pneumocystis carinii in lung tissue of rats at 2.5 umol/kg/day. The series is classed as functional. The essentials: as §1
The subject of series [26] is Rattus norvegicus. In words: In vivo evaluation of iv dosage of the Dicationic furans against Pneumocystis carinii in lung tissue of rats at 1.1 umol/kg/day. Format: functional. In outline:
as §1

The subject of series [27] is Rattus norvegicus. The experiment in a line: In vivo evaluation of iv dosage of the Dicationic furans against Pneumocystis carinii in lung tissue of rats at 2.2 umol/kg/day. The series is classed as functional. In outline: as §1
Series [28] relates to Rattus norvegicus. In words: In vivo evaluation of iv dosage of the Dicationic furans against Pneumocystis carinii in lung tissue of rats at 10.8 umol/kg/day. Format: functional. In outline: as §1
Series [29] is described as follows: In vivo evaluation of iv dosage of the Dicationic furans against Pneumocystis carinii in rats measured 10.8 umol/kg/day. Format: ADME, organism-based. Conditions: rat. The essentials:
as §2

A short description of series [30]: In vivo evaluation of iv dosage of the Dicationic furans against Pneumocystis carinii in rats measured 2.2 umol/kg/day. Conditions: rat. Format: ADME, organism-based. In outline: as §2
The nature of series [31]: In vivo evaluation of iv dosage of the Dicationic furans against Pneumocystis carinii in rats measured 1.1 umol/kg/day. The series is classed as ADME, organism-based. To be noted: rat. The essentials:
as §2

In the case of `CC(C)/N=C(\N)c1ccc(-c2ccc(-c3nc4cc(/C(N)=N\C(C)C)ccc4[nH]3)o2)cc1`, the Control with Rattus norvegicus [1] was 0.13%.

In the series with Rattus norvegicus [2], `Cl.N=C(N)c1ccc2[nH]c(-c3ccc(-c4ccc(-c5ccc(-c6nc7cc(C(=N)N)ccc7[nH]6)cc5)o4)cc3)nc2c1` came in with a Control of 180%.

In the case of `CC(C)/N=C(\N)c1ccc2[nH]c(-c3ccc(-c4nc5cc(/C(N)=N/C(C)C)ccc5[nH]4)o3)nc2c1.Cl`, the Control in the series with Rattus norvegicus [1] is 0.11%; in the series on Rattus norvegicus [3], 31.77. Further, the Toxicity in [4] and in series [5] was 0 each time.

In turn, `Cl.N=C(N)c1ccc2[nH]c(-c3ccc(-c4nc5cc(C(=N)N)ccc5[nH]4)o3)nc2c1` registered a Control in the series on Rattus norvegicus [1] of 1.8%.

In the case of `N=C(N)c1ccc(-c2ccc(-c3ccc(C(=N)N)cc3)o2)cc1` [FURAMIDINE], the Control in the series with Rattus norvegicus [6] worked out at 6.42%; in the series on Rattus norvegicus [7], 26.23%; with Rattus norvegicus [9], 6.74%; in the series on Rattus norvegicus [10], 0.73%. The Toxicity in series [8], in [11], in [12] and in series [13] was 0 throughout.

`N=C(NC1CCCC1)c1ccc(-c2ccc(-c3ccc(C(=N)NC4CCCC4)cc3)o2)cc1`: the Control was 0.13% in the series with Rattus norvegicus [14], 0.04% in the series on Rattus norvegicus [18], 111.65% in the series on Rattus norvegicus [19] and 0.09% with Rattus norvegicus [20]. In addition, the Toxicity in series [15], in series [16] and in series [17] was 0 each time.

Compound `N=C(N)c1ccc(-c2ccc(-c3nc4cc(C(=N)N)ccc4[nH]3)o2)cc1` yielded a Toxicity in series [21] of 0. Besides, the Control in the series on Rattus norvegicus [22] is on record as 50.98%.

For the compound `Cl.N=C(NC1CCCC1)c1ccc2[nH]c(-c3ccc(-c4nc5cc(C(=N)NC6CCCC6)ccc5[nH]4)o3)nc2c1`, the Control with Rattus norvegicus [23] is recorded as 53.81%.

In turn, `N=C(N)c1ccc(OCCCCCOc2ccc(C(=N)N)cc2)cc1` [PENTAMIDINE] gave a Control in the series on Rattus norvegicus [24] of 1.82%.

For the compound `N=C(NC1CCCC1)c1ccc(-c2ccc(-c3nc4cc(C(=N)NC5CCCC5)ccc4[nH]3)o2)cc1`, the Control in the series on Rattus norvegicus [25] was found to be 0.82%.

Consider `CC(C)NC(=N)c1ccc(-c2ccc(-c3ccc(C(=N)NC(C)C)cc3)o2)cc1`, for which the Control is 14% with Rattus norvegicus [26], 10.04% with Rattus norvegicus [27], 0.24% in the series on Rattus norvegicus [28] and 201.74% with Rattus norvegicus [19]. For the same compound, the Toxicity in [17], in series [29], in [30] and in [31] was 0 in each case.
